A word on the IC50: it is the midpoint of a concentration-inhibition curve. The term inhibition denotes the share of the control response that was lost under treatment.

Active and inactive are the calls of the source. The calls are words filed in the database; no cut-off is given here. Some results are limits rather than exact numbers.

Test [1] concerns the target T1, Fatty-acid amide hydrolase 1 (Rattus norvegicus, UniProt P97612).
T1 sequence (P97612 whole entry): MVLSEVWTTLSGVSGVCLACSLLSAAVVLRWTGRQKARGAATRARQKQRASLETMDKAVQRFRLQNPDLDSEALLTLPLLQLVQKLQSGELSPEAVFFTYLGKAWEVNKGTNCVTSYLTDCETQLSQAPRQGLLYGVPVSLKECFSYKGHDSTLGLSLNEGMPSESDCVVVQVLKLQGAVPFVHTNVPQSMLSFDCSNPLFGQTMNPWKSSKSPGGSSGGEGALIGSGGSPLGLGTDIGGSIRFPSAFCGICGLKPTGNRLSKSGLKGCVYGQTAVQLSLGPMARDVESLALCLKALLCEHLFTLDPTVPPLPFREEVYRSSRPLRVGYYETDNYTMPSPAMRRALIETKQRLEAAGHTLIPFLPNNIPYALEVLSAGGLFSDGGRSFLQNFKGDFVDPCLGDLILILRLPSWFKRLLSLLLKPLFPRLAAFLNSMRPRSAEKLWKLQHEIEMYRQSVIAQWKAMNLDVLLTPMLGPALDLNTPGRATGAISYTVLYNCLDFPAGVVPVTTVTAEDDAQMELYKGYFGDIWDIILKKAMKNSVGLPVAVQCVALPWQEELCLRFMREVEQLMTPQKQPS
The test is described as follows: Inhibition of FAAH in rat brain homogenates pre-incubated for 10 mins before addition of [3H]anandamide and [3H]AEA substrates for 30 mins by liquid scintillation counting. It counts as tissue-based. The following applies: read-out: IC50. The method, boiled down:
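Rat whole-brain homogenate (50 ug protein/sample) in 50 mM TRIS pH 7.4, 0.05 % fatty acid free BSA; inhibitor pre-incubated 10 min, then 1 uM unlabelled AEA plus 0.6 nM [3H]-AEA added for 30 min at 37°C. Stopped with cold 1:1 CHCl3/MeOH; aqueous phase counted.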

In test [2] the target is T2, Prostaglandin G/H synthase 1 (Ovis aries, UniProt P05979).
T2 sequence (P05979 whole entry): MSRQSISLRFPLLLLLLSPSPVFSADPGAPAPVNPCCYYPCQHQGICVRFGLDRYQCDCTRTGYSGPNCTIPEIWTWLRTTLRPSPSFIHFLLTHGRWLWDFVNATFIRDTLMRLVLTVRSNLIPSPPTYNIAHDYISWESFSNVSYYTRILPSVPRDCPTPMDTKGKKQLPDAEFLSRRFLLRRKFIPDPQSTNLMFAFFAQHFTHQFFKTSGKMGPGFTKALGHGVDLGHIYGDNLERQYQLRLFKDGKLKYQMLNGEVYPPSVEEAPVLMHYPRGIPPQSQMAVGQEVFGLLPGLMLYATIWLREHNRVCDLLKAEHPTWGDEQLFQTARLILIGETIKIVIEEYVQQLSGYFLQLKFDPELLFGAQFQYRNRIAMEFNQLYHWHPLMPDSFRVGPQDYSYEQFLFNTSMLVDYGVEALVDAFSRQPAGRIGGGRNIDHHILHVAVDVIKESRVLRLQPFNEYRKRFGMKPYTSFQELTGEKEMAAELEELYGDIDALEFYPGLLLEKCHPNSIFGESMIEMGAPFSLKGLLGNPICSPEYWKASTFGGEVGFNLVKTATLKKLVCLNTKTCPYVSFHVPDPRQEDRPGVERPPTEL
Put plainly: Inhibition of ovine COX1 pre-incubated for 10 mins before arachidonic acid substrate addition by enzyme immunoassay. A digest of the protocol: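 Ovine COX-1 pre-incubated with inhibitor for 10 min at 37 °C, then 5 μM arachidonic acid for 2 min at 37 °C. Stopped with HCl; PGH2 reduced to PGF2α with SnCl2 and measured by competitive EIA (PG antibody, PG-acetylcholinesterase conjugate), absorbance at 412 nm.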

In test [3] the target is T2, Prostaglandin G/H synthase 1. Put plainly: Inhibition of sheep COX1 pre-incubated for 5 mins before arachidonic acid substrate addition in presence of DMSO by peroxidase activity detection based oxygen electrode assay.
Test [4] concerns the target T3, Prostaglandin G/H synthase 2 (Ovis aries, UniProt P79208).
T3 sequence (P79208 whole entry): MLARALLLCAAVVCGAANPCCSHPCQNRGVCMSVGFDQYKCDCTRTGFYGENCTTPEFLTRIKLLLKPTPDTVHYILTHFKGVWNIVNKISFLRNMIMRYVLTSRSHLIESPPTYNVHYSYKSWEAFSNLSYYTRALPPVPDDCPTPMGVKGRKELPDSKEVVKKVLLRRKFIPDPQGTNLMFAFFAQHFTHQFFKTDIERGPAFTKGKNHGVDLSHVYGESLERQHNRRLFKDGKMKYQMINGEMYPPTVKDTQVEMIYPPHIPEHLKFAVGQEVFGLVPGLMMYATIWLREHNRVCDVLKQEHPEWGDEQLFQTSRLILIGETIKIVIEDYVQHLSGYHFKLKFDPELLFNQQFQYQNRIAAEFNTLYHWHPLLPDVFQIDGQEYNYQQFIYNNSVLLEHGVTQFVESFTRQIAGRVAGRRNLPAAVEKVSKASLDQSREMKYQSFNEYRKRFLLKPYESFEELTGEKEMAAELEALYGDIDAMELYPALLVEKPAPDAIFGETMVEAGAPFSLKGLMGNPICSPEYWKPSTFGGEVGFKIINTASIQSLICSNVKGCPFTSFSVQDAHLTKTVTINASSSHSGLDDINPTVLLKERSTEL
Put plainly: Inhibition of sheep COX2 pre-incubated for 5 mins before […] substrate addition by peroxidase activity detection based oxygen electrode assay.

In test [5] the target is T4, Prostaglandin G/H synthase 2 (Homo sapiens) (UniProt P35354).
T4 sequence (whole entry): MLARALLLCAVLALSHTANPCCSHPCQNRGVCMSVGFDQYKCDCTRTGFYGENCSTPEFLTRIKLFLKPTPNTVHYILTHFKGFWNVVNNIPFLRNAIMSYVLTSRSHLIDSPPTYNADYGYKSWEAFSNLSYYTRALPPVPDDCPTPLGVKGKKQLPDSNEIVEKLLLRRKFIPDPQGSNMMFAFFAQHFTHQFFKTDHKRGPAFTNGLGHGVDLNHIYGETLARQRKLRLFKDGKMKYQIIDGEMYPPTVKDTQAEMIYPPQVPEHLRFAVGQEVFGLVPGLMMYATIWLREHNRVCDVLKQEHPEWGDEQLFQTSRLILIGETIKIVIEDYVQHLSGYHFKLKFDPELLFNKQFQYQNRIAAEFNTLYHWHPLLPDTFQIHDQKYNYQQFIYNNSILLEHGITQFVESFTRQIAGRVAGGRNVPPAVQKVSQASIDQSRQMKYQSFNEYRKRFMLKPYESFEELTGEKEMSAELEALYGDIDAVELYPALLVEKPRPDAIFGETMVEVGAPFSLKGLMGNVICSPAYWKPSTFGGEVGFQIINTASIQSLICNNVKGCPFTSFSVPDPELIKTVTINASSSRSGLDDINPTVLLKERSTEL
The test is described as follows: Inhibition of human COX2 at 30 uM pre-incubated for 10 mins before substrate addition by enzyme immunoassay. The method, boiled down:
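Human COX-2 pre-incubated with inhibitor 10 min at 37 °C, then 5 μM arachidonic acid for 2 min at 37 °C. Reaction stopped with HCl, PGH2 reduced to PGF2α by SnCl2, and PGF2α quantified by competitive EIA with PG-acetylcholinesterase conjugate, absorbance 412 nm. Single test concentration 30 μM.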

Test [6] addresses T2, Prostaglandin G/H synthase 1. The test is described as follows: Inhibition of sheep COX1 pre-incubated for 5 mins before arachidonic acid substrate addition in presence of ethanol by peroxidase activity detection based oxygen electrode assay.
The target of test [7] is T1, Fatty-acid amide hydrolase 1. Put plainly: Inhibition of FAAH in Sprague-Dawley rat cerebellum membranes pre-incubated for 10 mins before addition of [3H]AEA substrate in presence of ethyl alcohol by liquid scintillation counting. It counts as cell membranes, Membrane.
The target of test [8] is T5, Fatty-acid amide hydrolase 1 (Rattus norvegicus) (UniProt P97612).
T5 sequence (whole entry): T1 sequence (P97612 whole entry)
Particulars: Brain, 30 uM.

In test [9] the target is T6, Prostaglandin G/H synthase 2 (Homo sapiens, UniProt P35354).
T6 sequence (P35354 whole entry): T4 sequence (whole entry)
Put plainly: Inhibition of human COX2 pre-incubated for 10 mins before substrate addition by enzyme immunoassay.

Test [10] deals with T5, Fatty-acid amide hydrolase 1 (Rattus norvegicus). Put plainly: Potency index, ratio of IC50 for carprofen to IC50 for compound against FAAH in rat brain homogenates pre-incubated for 10 mins before addition of [3H]anandamide and [3H]AEA substrates for 30 mins by liquid scintillation counting. The class given is tissue-based.

`Cc1cccnc1NC(=O)C(C)c1ccc(CC(C)C)cc1` (stereo unspecified): the IC50 stood at 66 µM in test [1]; 170 µM in [2]; 60 µM in test [3]; 20 µM in test [4]; 240 µM in test [6]; 0.5 µM in test [7]. The same compound had an inhibition in test [5] of 30%.
In the case of `COc1ccccc1Cn1c2ccc(Cl)cc2c2ccc(C(C)C(=O)O)cc21` (racemic), the IC50 in test [1], in [2] and in test [9] was > 100 µM throughout. Moreover, the inhibition result in test [8] was “inactive”.
For the compound `CC(C(=O)O)c1ccc2c(c1)[nH]c1ccccc12` (racemic), the IC50 in test [1] was 4.6 µM; in test [2] it was > 100 µM; in test [9] it was > 100 µM.
On to `COC(=O)C(C)c1ccc2c(c1)[nH]c1ccc(Cl)cc12` (racemic), for which the IC50 was 22.1 µM in test [1], > 100 µM in test [2] and > 100 µM in test [9].
Take `CC(C(=O)Nc1ccccc1)c1ccc2c(c1)[nH]c1ccc(Cl)cc12` (racemic): the figures for the IC50 in [1], in test [2] and in test [9] were 2.9 µM, > 100 µM and > 100 µM, respectively. In addition, in [10], the Ratio IC50 was found to be 26.

Source of the values: ChEMBL document CHEMBL2169800 (J Med Chem, 2012).
